Data on one compound can be found in ChEMBL document CHEMBL1687719, “Absence of CD4+ T lymphocytes, CD8+ T lymphocytes, or B lymphocytes has different effects on the efficacy of posaconazole and benznidazole in treatment of experimental acute Trypanosoma cruzi infection” (2009).

Calls of active or inactive are those of the source. The rule behind the calls is not given here.

Experiment [1] has as its system Trypanosoma cruzi. Briefly: Antitrypanosomal activity against Trypanosoma cruzi Y infected in CD8+ T-lymphocyte knockout C57BL/6 mouse assessed as cure rate in mouse at 20 mg/kg/day, po administered twice daily for 20 consecutive days measured 60 days post infection. The experiment is classed as functional. Summed up:
(§1)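 Wild-type or knockout mice got 5,000 Y-strain blood trypomastigotes ip. Oral dosing ran from 4 dpi for 20 days: 20 mg/kg/day in two doses, in 2% methylcellulose plus 0.5% Tween 80. Cure meant no parasitemia on fresh tail blood up to 60 dpi and a negative hemoculture: 0.5 ml orbital blood in LIT medium, 28°C, 30–60 days, checked by microscopy. Rates compared by chi-square/Bonferroni.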

In experiment [2] the test system is Trypanosoma cruzi. The experiment in a line: Antitrypanosomal activity against Trypanosoma cruzi Y infected in CD4+ T-lymphocyte knockout C57BL/6 mouse assessed as reactivation of parasite in mouse at 20 mg/kg/day, po administered twice daily for 20 consecutive days measured 60 days post infection. Format: functional, organism-based. Summed up:
(§2)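 Ip infection was 5,000 Y-strain blood trypomastigotes. From 4 dpi mice got 20 mg/kg/day orally in two daily doses (2% methylcellulose/0.5% Tween 80) for 20 days. Fresh tail blood was examined microscopically, daily from 4–16 dpi and every other day to 60 dpi. Reactivation was scored as return of patent parasitemia after treatment. Parasitemia curves were compared by Mann-Whitney.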

Experiment [3] deals with Trypanosoma cruzi. The experiment in a line: Antitrypanosomal activity against Trypanosoma cruzi Y infected in B-lymphocyte knockout C57BL/6 mouse assessed as increase in survival of mouse at 20 mg/kg/day, po administered twice daily for 20 consecutive days measured 60 days post infection. The experiment is classed as functional. Conditions: 1440 h. An outline of the steps: (§3)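 Mice were infected ip with 5,000 Y-strain blood trypomastigotes. Oral treatment began at 4 dpi at 20 mg/kg/day, split into two daily doses, suspended in 2% methylcellulose with 0.5% Tween 80, for 20 days. Survival was recorded to 60 dpi, giving rate and mean survival time. Untreated and vehicle-treated infected controls were included. Chi-square/Bonferroni comparison.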

The test system of experiment [4] is Trypanosoma cruzi. The experiment in a line: Antitrypanosomal activity against Trypanosoma cruzi Y infected in CD4+ T-lymphocyte knockout C57BL/6 mouse assessed as cure rate in mouse at 20 mg/kg/day, po administered twice daily for 20 consecutive days measured 60 days post infection. Format: functional. An outline of the steps:
as §1

For experiment [5], the system named is Trypanosoma cruzi. The experiment in a line: Antitrypanosomal activity against Trypanosoma cruzi Y infected in C57BL/6 mouse assessed as increase in survival of mouse at 20 mg/kg/day, po administered twice daily for 20 consecutive days measured 60 days post infection. The experiment is classed as functional. The note with it: 1440 h. An outline of the steps:
as §3

In experiment [6] the test system is Trypanosoma cruzi. The experiment in a line: Antitrypanosomal activity against Trypanosoma cruzi Y infected in CD8+ T-lymphocyte knockout C57BL/6 mouse assessed as occurrence of subpatent level of parasitemia at 20 mg/kg/day, po administered twice daily for 20 consecutive days measured 60 days post infection. The experiment is classed as functional, organism-based. Summed up: as §2

In experiment [7] the test system is Trypanosoma cruzi. The experiment in a line: Antitrypanosomal activity against Trypanosoma cruzi Y infected in B-lymphocyte knockout C57BL/6 mouse assessed as number of mouse with reactivation of infection at 20 mg/kg/day, […] for 20 consecutive days measured 22 days post infection. The experiment is classed as functional, organism-based.

Experiment [8] has as its system Trypanosoma cruzi. Briefly: Antitrypanosomal activity against Trypanosoma cruzi Y infected in CD8+ T-lymphocyte knockout C57BL/6 mouse assessed as increase in survival of mouse at 20 mg/kg/day, po administered twice daily for 20 consecutive days measured 60 days post infection. The experiment is classed as functional. The note with it: 1440 h. Summed up: as §3
Experiment [9] has as its system Trypanosoma cruzi. Briefly: Antitrypanosomal activity against Trypanosoma cruzi Y infected in C57BL/6 mouse assessed as cure rate in mouse at 20 mg/kg/day, po administered twice daily for 20 consecutive days measured 60 days post infection. The experiment is classed as functional. Summed up: as §1
For experiment [10], the system named is Trypanosoma cruzi. The experiment in a line: Antitrypanosomal activity against Trypanosoma cruzi Y infected in B-lymphocyte knockout C57BL/6 mouse assessed as cure rate in mouse at 20 mg/kg/day, po administered twice daily for 20 consecutive days measured 60 days post infection. Format: functional. Summed up: as §1
The subject of experiment [11] is Trypanosoma cruzi. The experiment in a line: Antitrypanosomal activity against Trypanosoma cruzi Y infected in C57BL/6 mouse assessed as mean survival time at 20 mg/kg/day, po administered twice daily for 20 consecutive days measured 60 days post infection. Format: functional. An outline of the steps: as §3
Experiment [12] has as its system Trypanosoma cruzi. The experiment in a line: Antitrypanosomal activity against Trypanosoma cruzi Y infected in CD4+ T-lymphocyte knockout C57BL/6 mouse assessed as reactivation of parasite in mouse at 100 mg/kg/day, po administered once daily for 20 consecutive days measured 60 days post infection. Format: functional, organism-based. An outline of the steps: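 Ip infection was 5,000 Y-strain blood trypomastigotes. Oral dosing at 100 mg/kg/day, once daily in gum arabic water, ran from 4 dpi for 20 days. Parasitemia was read by microscopy of fresh tail blood, daily from 4–16 dpi, then every other day to 60 dpi. Reactivation was scored as patent parasitemia returning after treatment ended.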

The test system of experiment [13] is Trypanosoma cruzi. Briefly: Antitrypanosomal activity against Trypanosoma cruzi Y infected in CD8+ T-lymphocyte knockout C57BL/6 mouse assessed as number of mouse with reactivated parasite at 20 mg/kg/day, po administered twice daily for 20 consecutive days measured 60 days post infection. The experiment is classed as functional. Summed up: as §2
The subject of experiment [14] is Trypanosoma cruzi. The experiment in a line: Antitrypanosomal activity against Trypanosoma cruzi Y infected in B-lymphocyte knockout C57BL/6 mouse assessed as mean survival time at 20 mg/kg/day, po administered twice daily for 20 consecutive days measured 60 days post infection. Format: functional. An outline of the steps:
as §3

Experiment [15] relates to Trypanosoma cruzi. Briefly: Antitrypanosomal activity against Trypanosoma cruzi Y infected in CD8+ T-lymphocyte knockout C57BL/6 mouse assessed as occurrence of low level of circulating parasites at 20 mg/kg/day, po administered twice daily for 20 consecutive days measured 25 days post infection. The experiment is classed as functional, organism-based. An outline of the steps: as §2

Experiment [16] deals with Trypanosoma cruzi. The experiment in a line: Antitrypanosomal activity against Trypanosoma cruzi Y infected in CD4+ T-lymphocyte knockout C57BL/6 mouse assessed as increase in survival of mouse at 20 mg/kg/day, po administered twice daily for 20 consecutive days measured 60 days post infection. The experiment is classed as functional. The note with it: 1440 h. An outline of the steps:
as §3

Experiment [17] relates to Trypanosoma cruzi. Briefly: Antitrypanosomal activity against Trypanosoma cruzi Y infected in CD8+ T-lymphocyte knockout C57BL/6 mouse assessed as mean survival time at 20 mg/kg/day, po administered twice daily for 20 consecutive days measured 60 days post infection. The experiment is classed as functional. Summed up: as §3
Experiment [18] has as its system Trypanosoma cruzi. The experiment in a line: Antitrypanosomal activity against Trypanosoma cruzi Y infected in CD4+ T-lymphocyte knockout C57BL/6 mouse assessed as mean survival time at 20 mg/kg/day, po administered twice daily for 20 consecutive days measured 60 days post infection. The experiment is classed as functional. An outline of the steps: as §3
Experiment [19] deals with Trypanosoma cruzi. Briefly: Antitrypanosomal activity against Trypanosoma cruzi Y infected in CD4+ T-lymphocyte knockout C57BL/6 mouse assessed as reactivation of parasite in mouse at 20 mg/kg/day, po administered twice daily for 20 consecutive days measured 7 days post infection. Format: functional, organism-based. An outline of the steps: as §2

Turning to `CC[C@@H]([C@H](C)O)n1ncn(-c2ccc(N3CCN(c4ccc(OC[C@@H]5CO[C@@](Cn6cncn6)(c6ccc(F)cc6F)C5)cc4)CC3)cc2)c1=O` [POSACONAZOLE], the Activity in the experiment on Trypanosoma cruzi [1] was 31%; with Trypanosoma cruzi [4], 0%; in the experiment on Trypanosoma cruzi [9], 89%; with Trypanosoma cruzi [10] it was 71%; in the experiment with Trypanosoma cruzi [13], 13%. Also, the outcome in the experiment with Trypanosoma cruzi [2], with Trypanosoma cruzi [12] and with Trypanosoma cruzi [19] was inactive. The survival at 20 mg/kg/day came to 100% in the experiment with Trypanosoma cruzi [3], 100% in the experiment with Trypanosoma cruzi [5], 81% in the experiment on Trypanosoma cruzi [8] and 6% in the experiment on Trypanosoma cruzi [16]. Further, the result in the experiment with Trypanosoma cruzi [6], with Trypanosoma cruzi [7] and in the experiment on Trypanosoma cruzi [15] was Active. The MST was more than 60 days with Trypanosoma cruzi [11], more than 60 days in the experiment with Trypanosoma cruzi [14], 59.6 days with Trypanosoma cruzi [17] and 50.5 days in the experiment with Trypanosoma cruzi [18].
